Experimental data published in ChEMBL document CHEMBL4425163, “Structure elucidation of anti-methicillin resistant Staphylococcus aureus (MRSA) flavonoids from balsam poplar buds” (Bioorg Med Chem, 2016).
pIC50: −log10 of the molar value. Converted amounts (≈) assume the structure as drawn.

Key:
[1] = test system: Staphylococcus aureus; test: Antibacterial activity against Staphylococcus aureus ATCC 25923 incubated […] by microdilution resazurin assay; assay type: functional; details: Staphylococcus aureus, ATCC 25923; read-out: MIC
[2] = test system: Staphylococcus aureus; test: Antibacterial activity against methicillin resistant Staphylococcus aureus clinical isolate 1 incubated […] by microdilution resazurin assay; assay type: functional; details: Staphylococcus aureus, isolate 1; read-out: MIC
[3] = test system: Staphylococcus aureus; test: Antibacterial activity against methicillin resistant Staphylococcus aureus clinical isolate 2 incubated […] by microdilution resazurin assay; assay type: functional; details: Staphylococcus aureus, isolate 2; read-out: MIC
[4] = test system: Staphylococcus aureus; test: Antibacterial activity against methicillin resistant Staphylococcus aureus clinical isolate 3 incubated for 7 to 14 days by microdilution resazurin assay
[5] = test system: Staphylococcus aureus; test: Antibacterial activity against methicillin resistant Staphylococcus aureus clinical isolate 4 incubated for 7 to 14 days by microdilution resazurin assay
[6] = test system: Staphylococcus aureus; test: Antibacterial activity against methicillin resistant Staphylococcus aureus clinical isolate 5 incubated […] by microdilution resazurin assay; assay type: functional; details: Staphylococcus aureus, isolate 5; read-out: MIC
[7] = test system: Staphylococcus aureus; test: Antibacterial activity against methicillin resistant Staphylococcus aureus clinical isolate 6 incubated […] by microdilution resazurin assay; assay type: functional; details: Staphylococcus aureus, isolate 6; read-out: MIC
[8] = test system: Staphylococcus aureus; test: Antibacterial activity against methicillin resistant Staphylococcus aureus clinical isolate 7 incubated […] by microdilution resazurin assay; assay type: functional; details: Staphylococcus aureus, isolate 7; read-out: MIC
[9] = test system: Staphylococcus aureus; test: Antibacterial activity against methicillin resistant Staphylococcus aureus clinical isolate 8 incubated […] by microdilution resazurin assay; assay type: functional; details: Staphylococcus aureus, isolate 8; read-out: MIC
[10] = test system: Staphylococcus aureus; test: Antibacterial activity against methicillin resistant Staphylococcus aureus clinical isolate 9 incubated […] by microdilution resazurin assay; assay type: functional; details: Staphylococcus aureus, isolate 9; read-out: MIC
[11] = test system: Staphylococcus aureus; test: Antibacterial activity against methicillin resistant Staphylococcus aureus clinical isolate 10 incubated […] by microdilution resazurin assay; assay type: functional; details: Staphylococcus aureus, isolate 10; read-out: MIC
[12] = Cytotoxicity against human WS1 cells by resazurin reduction assay; assay type: cell-based; details: Homo sapiens, WS1
In short: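 WS1 human fibroblast line; resazurin reduction test, slightly modified from an earlier method. Etoposide served as positive control.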

Structure (SMILES) | MIC [1] [µM] | MIC [2] [µM] | MIC [3] [µM] | MIC [4] [µM] | MIC [5] [µM] | MIC [6] [µM] | MIC [7] [µM] | MIC [8] [µM] | MIC [9] [µM] | MIC [10] [µM] | MIC [11] [µM] | pIC50 [12]
COc1ccc(CCC(=O)c2c(O)cc(O)c3c2O[C@H](c2ccc(O)cc2)CC3)cc1 | > 50 | > 50 | > 50 | > 50 | > 50 | > 50 | > 50 | > 50 | > 50 | > 50 | > 50 | < 5.00
O=C(CCc1ccccc1)c1c(O)cc(O)c(C/C=C/c2ccc(O)cc2)c1O | 6 (≈ 2.34 µg/mL) | 6 (≈ 2.34 µg/mL) | 6 (≈ 2.34 µg/mL) | 6 (≈ 2.34 µg/mL) | 6 (≈ 2.34 µg/mL) | 3 (≈ 1.17 µg/mL) | 50 (≈ 19.5 µg/mL) | 6 (≈ 2.34 µg/mL) | 3 (≈ 1.17 µg/mL) | 3 (≈ 1.17 µg/mL) | 6 (≈ 2.34 µg/mL) | < 5.00
O=C(CCc1ccc(O)cc1)c1c(O)cc(O)c2c1O[C@@H](c1ccc(O)cc1)[C@H](C/C=C/c1ccc(O)cc1)C2 | 13 (≈ 7 µg/mL) | 25 (≈ 13.5 µg/mL) | 13 (≈ 7 µg/mL) | 13 (≈ 7 µg/mL) | 25 (≈ 13.5 µg/mL) | 13 (≈ 7 µg/mL) | 13 (≈ 7 µg/mL) | 6 (≈ 3.23 µg/mL) | 13 (≈ 7 µg/mL) | 13 (≈ 7 µg/mL) | 13 (≈ 7 µg/mL) | < 5.00
COc1cc(O)c(C(=O)CCc2ccc(O)cc2)c2c1CCC(c1ccc(O)cc1)O2 (centres undefined) | > 50 | > 50 | 50 (≈ 21 µg/mL) | > 50 | > 50 | > 50 | 50 (≈ 21 µg/mL) | 50 (≈ 21 µg/mL) | > 50 | > 50 | > 50 | < 5.00
COc1ccc(CCC(=O)c2c(O)cc(O)c(C/C=C/c3ccc(O)cc3)c2O)cc1 | > 50 | 50 (≈ 21 µg/mL) | 25 (≈ 10.5 µg/mL) | 13 (≈ 5.47 µg/mL) | 13 (≈ 5.47 µg/mL) | 13 (≈ 5.47 µg/mL) | 25 (≈ 10.5 µg/mL) | 25 (≈ 10.5 µg/mL) | 25 (≈ 10.5 µg/mL) | 25 (≈ 10.5 µg/mL) | 25 (≈ 10.5 µg/mL) | < 5.00
O=C(CCc1ccc(O)cc1)c1c(O)cc(O)c2c1O[C@H](c1ccc(O)cc1)[C@@H](C/C=C/c1ccc(O)cc1)C2 | 6 (≈ 3.23 µg/mL) | 3 (≈ 1.62 µg/mL) | 3 (≈ 1.62 µg/mL) | 3 (≈ 1.62 µg/mL) | 3 (≈ 1.62 µg/mL) | 3 (≈ 1.62 µg/mL) | 3 (≈ 1.62 µg/mL) | 3 (≈ 1.62 µg/mL) | 3 (≈ 1.62 µg/mL) | 3 (≈ 1.62 µg/mL) | 3 (≈ 1.62 µg/mL) | < 5.00
COc1cc(O)c(C(=O)CCc2ccc(O)cc2)c(O)c1C/C=C/c1ccc(O)cc1 | > 50 | > 50 | 50 (≈ 21 µg/mL) | 50 (≈ 21 µg/mL) | 50 (≈ 21 µg/mL) | 50 (≈ 21 µg/mL) | 50 (≈ 21 µg/mL) | 50 (≈ 21 µg/mL) | 50 (≈ 21 µg/mL) | > 50 | 50 (≈ 21 µg/mL) | < 5.00
COc1ccc(CCC(=O)c2c(O)cc(O)c3c2O[C@@H](c2ccc(O)cc2)CC3)cc1 | 25 (≈ 10.5 µg/mL) | 13 (≈ 5.47 µg/mL) | 13 (≈ 5.47 µg/mL) | 13 (≈ 5.47 µg/mL) | 25 (≈ 10.5 µg/mL) | 13 (≈ 5.47 µg/mL) | 25 (≈ 10.5 µg/mL) | 13 (≈ 5.47 µg/mL) | 13 (≈ 5.47 µg/mL) | 13 (≈ 5.47 µg/mL) | 25 (≈ 10.5 µg/mL) | < 5.00
O=C(CCc1ccccc1)c1c(O)cc2c(c1O)C[C@@H](C/C=C/c1ccc(O)cc1)[C@H](c1ccc(O)cc1)O2 (racemic) | > 50 | > 50 | > 50 | > 50 | > 50 | > 50 | > 50 | > 50 | > 50 | > 50 | > 50 | < 5.00
COc1ccc(CCC(=O)c2c(O)cc(O)c(C(c3ccc(O)cc3)C(C/C=C/c3ccc(O)cc3)COC(=O)/C=C/c3ccccc3)c2O)cc1 (racemic) | 25 (≈ 17.5 µg/mL) | > 50 | > 50 | > 50 | > 50 | > 50 | > 50 | > 50 | > 50 | > 50 | > 50 | < 5.00
COc1ccc(CCC(=O)c2c(O)c3c(c4c2O[C@@H](c2ccc(O)cc2)[C@H](C/C=C/c2ccc(O)cc2)C4)O[C@@H](c2ccc(O)cc2)[C@H](O)C3)cc1 (racemic) | 50 (≈ 35 µg/mL) | 25 (≈ 17.5 µg/mL) | 25 (≈ 17.5 µg/mL) | 25 (≈ 17.5 µg/mL) | 50 (≈ 35 µg/mL) | 13 (≈ 9.11 µg/mL) | 50 (≈ 35 µg/mL) | 25 (≈ 17.5 µg/mL) | 25 (≈ 17.5 µg/mL) | 25 (≈ 17.5 µg/mL) | 25 (≈ 17.5 µg/mL) | < 5.00
COc1ccc(CCC(=O)c2c(O)c3c(c4c2OC(c2ccc(O)cc2)C(C/C=C/c2ccc(O)cc2)C4)OC(c2ccc(O)cc2)C(C/C=C/c2ccc(O)cc2)C3)cc1 (racemic) | > 50 | > 50 | > 50 | > 50 | > 50 | > 50 | > 50 | > 50 | > 50 | > 50 | > 50 | < 5.00
